Experimental data published in ChEMBL document CHEMBL3352138, “Synthesis of novel 1,2,4-triazoles, triazolothiadiazines and triazolothiadiazoles as potential anticancer agents” (Eur J Med Chem, 2014).

Experiments:
Type in all cases: functional, cell-based
[1] = Cytotoxicity against human HONE1 cells after 24 hrs by SRB assay; conditions: HONE1, 24 h
Outline: (§1)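 Monolayer cultures kept in RPMI-1640 with 5% heat-inactivated FBS, 2 mM glutamine, penicillin 100 U/mL and streptomycin, at 37 °C in humidified 5% CO₂. Exponentially growing cells were obtained by plating 1.5×10^5 cells/mL and incubating 24 h before treatment. Vehicle controls received DMSO at 0.5%, the maximum used in each assay.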

[2] = Cytotoxicity against human MCF cells after 24 hrs by SRB assay; outline: as §1
[3] = Cytotoxicity against human DLD1 cells after 24 hrs by SRB assay; conditions: DLD-1, 24 h; outline: as §1
HepG2 = experiment: Cytotoxicity against human HepG2 cells after 24 hrs by SRB assay; conditions: HepG2, 24 h; outline: as §1
[4] = Cytotoxicity against human HA22T cells after 24 hrs by SRB assay; outline: as §1
NUGC = experiment: Cytotoxicity against human NUGC cells after 24 hrs by SRB assay; outline: as §1
[5] = Cytotoxicity against human WI38 cells after 24 hrs by SRB assay; conditions: WI-38, 24 h
Outline: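 Normal fibroblasts were grown as monolayer in RPMI-1640 with 5% heat-inactivated FBS, 2 mM glutamine, penicillin 100 U/mL and streptomycin, at 37 °C in humidified 5% CO₂. Untreated control cells were exposed to the maximum DMSO vehicle concentration (0.5%) used in each assay.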

c1ccc(-c2nn3c(-c4ccncc4)nnc3s2)cc1
IC50 [1]: 2.43 µM
IC50 [2]: 1.54 µM
IC50 [3]: 3.36 µM
IC50 (HepG2): 1.36 µM
IC50 [4]: 1.27 µM
IC50 (NUGC): 1.28 µM

Clc1ccccc1-c1nn2c(-c3ccncc3)nnc2s1
IC50 [1]: 1.17 µM
IC50 [2]: 2.18 µM
IC50 [3]: 2.67 µM
IC50 (HepG2): 1.33 µM
IC50 [4]: 1.26 µM
IC50 (NUGC): 3.22 µM

Clc1ccc(-c2nn3c(-c4ccncc4)nnc3s2)c(Cl)c1
IC50 [1]: 1.17 µM
IC50 [2]: 3.22 µM
IC50 [3]: 1.19 µM
IC50 (HepG2): 2.27 µM
IC50 [4]: 3.07 µM
IC50 (NUGC): 2.16 µM

c1ccc(C2=Nn3c(nnc3-c3ccncc3)SC2)cc1
IC50 [1]: 0.11 µM
IC50 [2]: 0.08 µM
IC50 [3]: 2.35 µM
IC50 (HepG2): 0.469 µM
IC50 [4]: 0.122 µM
IC50 (NUGC): 0.059 µM

Clc1ccc(-c2nn3c(-c4ccncc4)nnc3s2)cc1
IC50 [1]: 0.488 µM
IC50 [2]: 1.62 µM
IC50 [3]: 0.049 µM
IC50 (HepG2): 1.23 µM
IC50 [4]: 0.12 µM
IC50 (NUGC): 0.025 µM

CC(=O)Nn1c(S)nnc1-c1ccncc1
IC50 [1]: 1.18 µM
IC50 [2]: 2.1 µM
IC50 [3]: 0.042 µM
IC50 (HepG2): 0.053 µM
IC50 [4]: 0.166 µM
IC50 (NUGC): 0.044 µM

O=C(Nn1c(S)nnc1-c1ccncc1)c1ccc([N+](=O)[O-])cc1
IC50 [1]: 2.28 µM
IC50 [2]: 1.09 µM
IC50 [3]: 0.266 µM
IC50 (HepG2): 0.089 µM
IC50 [4]: 1.11 µM
IC50 (NUGC): 0.36 µM

Brc1ccc(C2=Nn3c(nnc3-c3ccncc3)SC2)cc1
IC50 [1]: 1.78 µM
IC50 [2]: 2.27 µM
IC50 [3]: 2.38 µM
IC50 (HepG2): 2.29 µM
IC50 [4]: 2.06 µM
IC50 (NUGC): 2.49 µM

Cc1nn2c(-c3ccncc3)nnc2s1
IC50 [1]: 1.08 µM
IC50 [2]: 0.219 µM
IC50 [3]: 3.29 µM
IC50 (HepG2): 2.73 µM
IC50 [5]: 0.65 µM
IC50 [4]: 1.72 µM
IC50 (NUGC): 2.19 µM

S=C(Nc1ccc(Cl)cc1)Nn1c(S)nnc1-c1ccncc1
IC50 [1]: 1.22 µM
IC50 [2]: 3.23 µM
IC50 [3]: 2.25 µM
IC50 (HepG2): 2.02 µM
IC50 [5]: 2.19 µM
IC50 [4]: 2.01 µM
IC50 (NUGC): 2.12 µM

COc1ccc(NC(=S)Nn2c(S)nnc2-c2ccncc2)cc1
IC50 [1]: 2.27 µM
IC50 [2]: 1.67 µM
IC50 [3]: 2.29 µM
IC50 (HepG2): 1.3 µM
IC50 [4]: 2.37 µM
IC50 (NUGC): 1.82 µM

Cc1ccc(NC(=S)Nn2c(S)nnc2-c2ccncc2)cc1
IC50 [1]: 1.29 µM
IC50 [2]: 2.17 µM
IC50 [3]: 2.15 µM
IC50 (HepG2): 1.23 µM
IC50 [4]: 2.38 µM
IC50 (NUGC): 2.77 µM

S=C(Nc1ccc(Br)cc1)Nn1c(S)nnc1-c1ccncc1
IC50 [1]: 1.68 µM
IC50 [2]: 1.59 µM
IC50 [3]: 3.27 µM
IC50 (HepG2): 2.78 µM
IC50 [5]: 1.29 µM
IC50 [4]: 3.2 µM
IC50 (NUGC): 3.29 µM

Clc1ccc(Nc2nn3c(-c4ccncc4)nnc3s2)cc1
IC50 [1]: 2.27 µM
IC50 [2]: 1.26 µM
IC50 [3]: 3.26 µM
IC50 (HepG2): 1.98 µM
IC50 [4]: 3.07 µM
IC50 (NUGC): 1.29 µM

COc1ccc(Nc2nn3c(-c4ccncc4)nnc3s2)cc1
IC50 [1]: 2.22 µM
IC50 [2]: 0.215 µM
IC50 [3]: 0.128 µM
IC50 (HepG2): 0.333 µM
IC50 [4]: 0.282 µM
IC50 (NUGC): 0.056 µM

Cc1ccc(Nc2nn3c(-c4ccncc4)nnc3s2)cc1
IC50 [1]: 3.28 µM
IC50 [2]: 0.12 µM
IC50 [3]: 1.38 µM
IC50 (HepG2): 0.312 µM
IC50 [5]: 0.48 µM
IC50 [4]: 0.277 µM
IC50 (NUGC): 0.54 µM

Brc1ccc(Nc2nn3c(-c4ccncc4)nnc3s2)cc1
IC50 [1]: 2.22 µM
IC50 [2]: 0.229 µM
IC50 [3]: 0.32 µM
IC50 (HepG2): 0.128 µM
IC50 [4]: 0.782 µM
IC50 (NUGC): 0.136 µM

N#CN=C(NCCCCCCOc1ccc(Cl)cc1)Nc1ccncc1 [CHS-828]
IC50 [1]: 0.015 µM
IC50 [2]: 0.018 µM
